Type in all cases: cell-based
Test [1] concerns the target T1, Adenosine receptor A2b (Homo sapiens) (UniProt P29275).
T1 sequence (whole entry): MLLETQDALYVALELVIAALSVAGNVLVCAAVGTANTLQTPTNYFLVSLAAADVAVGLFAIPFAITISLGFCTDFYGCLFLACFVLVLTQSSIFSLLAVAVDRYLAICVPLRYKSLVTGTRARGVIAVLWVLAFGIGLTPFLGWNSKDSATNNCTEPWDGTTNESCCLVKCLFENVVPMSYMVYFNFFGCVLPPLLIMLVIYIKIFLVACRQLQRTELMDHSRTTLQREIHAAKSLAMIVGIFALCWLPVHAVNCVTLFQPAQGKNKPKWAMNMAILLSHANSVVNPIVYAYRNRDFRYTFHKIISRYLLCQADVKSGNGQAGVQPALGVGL
Description: Displacement of [3H]DPCPX from human adenosine A2b receptor expressed in HEK293 cells at 10 uM after 30 mins. Put shortly: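 Human A2B receptor expressed in HEK-293 cells, with displacement of [3H]DPCPX. Incubated at 25 °C for 30 min, then filtered and counted by beta scintillation. Reported as Ki (nM) or percentage inhibition at the single test concentration. Means of four independent assays, each run in triplicate.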
Background: Loss of bound radioactivity is the signal in a displacement assay; it reports binding, not function.

In a further test the target is T2, Adenosine receptor A1 (Homo sapiens, UniProt P30542).
T2 sequence (P30542 whole entry): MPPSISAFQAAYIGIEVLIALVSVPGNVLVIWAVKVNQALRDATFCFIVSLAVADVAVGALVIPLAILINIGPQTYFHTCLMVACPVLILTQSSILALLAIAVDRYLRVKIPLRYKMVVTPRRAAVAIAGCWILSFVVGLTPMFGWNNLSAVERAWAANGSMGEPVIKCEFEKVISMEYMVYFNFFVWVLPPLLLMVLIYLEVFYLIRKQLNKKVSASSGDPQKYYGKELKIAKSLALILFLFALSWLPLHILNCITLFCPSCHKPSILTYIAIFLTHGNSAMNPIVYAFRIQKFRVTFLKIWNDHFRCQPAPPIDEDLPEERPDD
Description: Displacement of [3H]DPCPX from human adenosine A1 receptor expressed in CHO-A1 cells after 60 mins. The gist of the method: (§1)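 Competition binding on membranes from CHO cells expressing human A1 receptor, labelled with 2 nM [3H]DPCPX. Non-specific binding defined with (R)-PIA. Incubation at 25 °C for 60 min, then filtration and beta scintillation counting. Result given as Ki (nM) or % inhibition at the single test concentration. Means of four separate assays, each in triplicate.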

The target in test [2] is T3, Adenosine receptor A3 (Homo sapiens) (UniProt P0DMS8).
T3 sequence (whole entry): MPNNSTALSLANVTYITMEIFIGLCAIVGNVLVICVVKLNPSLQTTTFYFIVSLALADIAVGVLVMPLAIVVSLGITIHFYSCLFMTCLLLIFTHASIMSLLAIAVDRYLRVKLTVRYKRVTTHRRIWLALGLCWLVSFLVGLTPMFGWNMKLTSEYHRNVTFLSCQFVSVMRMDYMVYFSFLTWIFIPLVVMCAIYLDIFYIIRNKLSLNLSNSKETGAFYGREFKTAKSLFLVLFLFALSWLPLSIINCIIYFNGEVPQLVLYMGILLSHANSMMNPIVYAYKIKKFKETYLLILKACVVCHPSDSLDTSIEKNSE
Description: Displacement of [3H]NECA from human adenosine A3 receptor expressed in HeLa cells at 10 uM after 180 mins. The gist of the method: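 HeLa cells expressing human A3 receptor, with displacement of [3H]NECA. Incubated at 25 °C for 180 min, then filtered and counted by beta scintillation. Ki (nM) or percentage inhibition at the single test concentration. Means of four assays, each in triplicate.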

The target of test [3] is T4, Adenosine receptor A2a (Homo sapiens, UniProt P29274). Description: Displacement of [3H]ZM241385 from human adenosine A2a receptor expressed in HeLa cells at 10 uM after 30 mins. Put shortly: (§2)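 [3H]ZM241385 specific binding in HeLa cells expressing human A2A receptor. Incubation at 25 °C for 30 min, followed by filtration and beta scintillation counting. Output is Ki (nM) or % inhibition at the single test concentration. Values are means of four separate assays, each performed in triplicate.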

Test [4] concerns the target T4, Adenosine receptor A2a. Description: Displacement of [3H]ZM241385 from human adenosine A2a receptor expressed in HeLa cells after 30 mins. Put shortly: as §2
Test [5] deals with T5, Adenosine receptor A1 (Homo sapiens) (UniProt P30542).
T5 sequence (whole entry): T2 sequence (P30542 whole entry)
Description: Displacement of [3H]DPCPX from human adenosine A1 receptor expressed in CHO-A1 cells at 10 uM after 60 mins. Put shortly:
as §1

Structures are written as SMILES. Calls of active or inactive are those of the source. The calls are words filed in the database; no cut-off is given here.

The term inhibition denotes the drop in the measured response relative to a control, in per cent. What is called Ki is the dissociation constant of the complex between target and ligand, obtained from inhibition or displacement. A higher Ki goes with weaker binding.

T4 sequence (P29274 whole entry): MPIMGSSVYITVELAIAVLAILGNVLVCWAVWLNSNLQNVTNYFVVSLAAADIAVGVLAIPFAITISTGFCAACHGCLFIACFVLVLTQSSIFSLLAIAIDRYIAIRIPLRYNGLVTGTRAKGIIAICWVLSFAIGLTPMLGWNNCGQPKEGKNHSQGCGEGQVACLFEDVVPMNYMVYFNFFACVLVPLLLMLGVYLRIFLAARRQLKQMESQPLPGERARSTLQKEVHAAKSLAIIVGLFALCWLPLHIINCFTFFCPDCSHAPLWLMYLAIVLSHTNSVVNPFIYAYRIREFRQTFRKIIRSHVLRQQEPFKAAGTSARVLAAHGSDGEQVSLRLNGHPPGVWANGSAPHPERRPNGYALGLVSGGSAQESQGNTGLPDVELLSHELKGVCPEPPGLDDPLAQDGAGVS

Regarding `CCCc1nc2c(=O)n(Cc3ccccc3)nc(-c3ccccc3)c2c2cc(-c3ccccc3)nn12`, the inhibition result (in test [1]; in test [2]; at Adenosine receptor A2a [3]) was “inactive” in each case. Moreover, the Ki at Adenosine receptor A1 was 563 nM.

`CCCc1nc2c(=O)n(Cc3ccccc3)nc(-c3ccncc3)c2c2cc(-c3ccccc3)nn12`: the inhibition result in test [1] and in test [2] was “inactive” throughout. The values for the Ki at Adenosine receptor A1 and at Adenosine receptor A2a [4] were 28.3 nM and 772 nM, respectively.

Consider `Cc1nc2c(=O)n(Cc3ccccc3)nc(-c3cccc(F)c3)c2c2cc(-c3ccccc3)nn12`, for which the inhibition entry (in test [1]; in test [2]; at Adenosine receptor A2a [3]) was “inactive” each time. Moreover, on Adenosine receptor A1, the affinity corresponds to a Ki of 3240 nM.

For the compound `Cc1nn(Cc2ccccc2)c(=O)c2nnn3nc(-c4ccccc4)cc3c12`, the inhibition (in test [1]; in test [2]; on Adenosine receptor A2a [3]; in test [5]) was below 50% in each case.

On to `Cc1nc2c(=O)n(Cc3ccccc3)nc(-c3cccc(F)c3)c2c2cc(-c3ccsc3)nn12`, for which the inhibition entry (in test [1]; in test [2]; on Adenosine receptor A2a [3]) was “inactive” each time. The compound further gave an inhibition in test [5] below 50%.

Turning to `CCc1nc2c(=O)n(Cc3ccccc3)nc(-c3ccccc3)c2c2cc(-c3ccccc3)nn12`, the inhibition result (in test [1]; in test [2]; at Adenosine receptor A2a [3]) was “inactive” throughout. This compound returned a Ki on Adenosine receptor A1 of 2440 nM.

For the compound `Cc1nn(C(C)c2ccccc2)c(=O)c2ncn3nc(-c4ccccc4)cc3c12` (stereo unspecified), the inhibition (in test [1]; in test [2]; at Adenosine receptor A2a [3]) was below 50% throughout. The compound also registered a Ki on Adenosine receptor A1 of 475 nM.

As to `Cc1nn(Cc2ccccc2)c(=O)c2ncn3nccc3c12`, the inhibition (in test [1]; in test [2]; on Adenosine receptor A2a [3]; in test [5]) was below 50% each time.

Turning to `CCc1nc2c(=O)n(Cc3ccccc3)nc(-c3ccc(F)cc3)c2c2cc(-c3ccccc3)nn12`, the inhibition entry (in test [1]; in test [2]; on Adenosine receptor A2a [3]) was “inactive” each time. This compound also displayed an inhibition in test [5] below 50%.

With `CCc1nc2c(=O)n(Cc3ccccc3)nc(-c3cccc(F)c3)c2c2cc(-c3ccccc3)nn12`, the inhibition result (in test [1]; in test [2]; at Adenosine receptor A2a [3]) was “inactive” in each case. In test [5], this compound had an inhibition below 50%.

As to `O=c1c2ncn3nc(-c4ccsc4)cc3c2c(-c2ccc(F)cc2)nn1Cc1ccccc1`, the inhibition result (in test [1]; in test [2]; at Adenosine receptor A2a [3]) was “inactive” in each case. On Adenosine receptor A1, this compound yielded a Ki of 123 nM.

`Cc1nc2c(=S)n(Cc3ccccc3)nc(-c3ccncc3)c2c2cc(-c3ccccc3)nn12`: the inhibition entry in test [1] and in test [2] was “inactive” each time. For the same compound, the inhibition constant (Ki) on Adenosine receptor A1 was determined as 267 nM; at Adenosine receptor A2a [4], 572 nM.

For `CC(C)c1nc2c(=O)n(Cc3ccccc3)nc(-c3ccccc3)c2c2cc(-c3ccccc3)nn12`, the inhibition result (in test [1]; in test [2]; on Adenosine receptor A2a [3]) was “inactive” each time. The inhibition in test [5] was below 50%.

Turning to `O=c1c2ncn3nc(-c4ccccc4)cc3c2c(-c2cccc(F)c2)nn1Cc1ccccc1`, the inhibition result (in test [1]; in test [2]; on Adenosine receptor A2a [3]) was “inactive” throughout. The compound further gave a Ki at Adenosine receptor A1 of 92.7 nM.

Consider `O=c1c2ncn3nc(-c4ccccc4)cc3c2c(-c2ccccc2)nn1Cc1ccccc1`, for which the inhibition result (in test [1]; in test [2]; on Adenosine receptor A2a [3]) was “inactive” each time. The compound further yielded a Ki on Adenosine receptor A1 of 1430 nM.

As for `CC(C)c1nc2c(=O)n(Cc3ccccc3)nc(-c3ccncc3)c2c2cc(-c3ccccc3)nn12`, the inhibition entry in test [1] and in test [2] was “inactive” throughout. For the same compound, the figures for the Ki at Adenosine receptor A1 and at Adenosine receptor A2a [4] were 192 nM and 5190 nM, respectively.

As to `CCc1nc2c(=O)n(Cc3ccccc3)nc(-c3cccc(F)c3)c2c2cc(-c3ccsc3)nn12`, the inhibition entry (in test [1]; in test [2]; on Adenosine receptor A2a [3]) was “inactive” each time. In test [5], the inhibition is below 50%.

Turning to `CCc1nc2c(=O)n(Cc3ccccc3)nc(-c3ccncc3)c2c2cc(-c3ccccc3)nn12`, the inhibition result in test [1] and in test [2] was “inactive” each time. Besides, the results for the Ki on Adenosine receptor A1 and at Adenosine receptor A2a [4] were 71.8 nM and 2490 nM, respectively.

With `O=c1c2ncn3nc(-c4ccccc4)cc3c2c(-c2ccc(F)cc2)nn1Cc1ccccc1`, the inhibition result (in test [1]; in test [2]; on Adenosine receptor A2a [3]) was “inactive” throughout. At Adenosine receptor A1, affinity was put at a Ki of 252 nM.

As to `Fc1ccc(-c2nnc(Cl)c3ncn4nc(-c5ccccc5)cc4c23)cc1`, the inhibition entry (in test [1]; in test [2]; at Adenosine receptor A2a [3]) was “inactive” in each case. In test [5], the inhibition was below 50%.

On to `Cc1nc2c(=O)n(Cc3ccccc3)nc(Cl)c2c2cc(-c3ccccc3)nn12`, for which the inhibition in test [1] and in test [2] was below 50% throughout. For the same compound, the Ki on Adenosine receptor A1 is 1620 nM; on Adenosine receptor A2a [4] it was 3150 nM.

`O=c1c2nc(C(F)(F)F)n3nc(-c4ccccc4)cc3c2c(-c2ccc(F)cc2)nn1Cc1ccccc1`: the inhibition entry (in test [1]; in test [2]; on Adenosine receptor A2a [3]) was “inactive” throughout. In test [5], this compound came in with an inhibition below 50%.

For the compound `Cc1nn(Cc2ccccc2)c(=O)c2nc(C)n3nccc3c12`, the inhibition (in test [1]; in test [2]; on Adenosine receptor A2a [3]; in test [5]) was below 50% in each case.

Consider `Cc1nc2c(=O)n(Cc3ccccc3)nc(-c3ccc(F)cc3)c2c2cc(-c3ccccc3)nn12`, for which the inhibition result (in test [1]; in test [2]; on Adenosine receptor A2a [3]) was “inactive” in each case. In test [5], the inhibition was below 50%.

`Cc1nc2c(SCc3ccccc3)nnc(-c3ccncc3)c2c2cc(-c3ccccc3)nn12`: the inhibition result in test [1] and in test [2] was “inactive” each time. The inhibition (on Adenosine receptor A2a [3]; in test [5]) was below 50% each time.

Consider `Cc1nn(Cc2ccccc2)c(=O)c2nc(C)n3nc(-c4ccccc4)cc3c12`, for which the inhibition (in test [1]; in test [2]; on Adenosine receptor A2a [3]) was below 50% each time. This compound showed a Ki at Adenosine receptor A1 of 3250 nM.

With `O=c1c2ncn3nc(-c4ccsc4)cc3c2c(-c2cccc(F)c2)nn1Cc1ccccc1`, the inhibition entry (in test [1]; in test [2]; on Adenosine receptor A2a [3]) was “inactive” in each case. Besides, the affinity on Adenosine receptor A1 corresponds to a Ki of 189 nM.

Regarding `Cc1nc2c(=O)n(Cc3ccccc3)nc(-c3ccccc3)c2c2cc(-c3ccccc3)nn12`, the inhibition entry (in test [1]; in test [2]; at Adenosine receptor A2a [3]) was “inactive” throughout. In addition, at Adenosine receptor A1, the Ki amounted to 1590 nM.

Regarding `CCc1nc2c(=O)n(C(C)c3ccccc3)nc(C)c2c2cc(-c3ccccc3)nn12` (stereo unspecified), the inhibition (in test [1]; in test [2]; on Adenosine receptor A2a [3]) was below 50% in each case. In addition, at Adenosine receptor A1, the Ki is 2380 nM.

The values are drawn from ChEMBL document CHEMBL1275345, “Pyrazolo[1',5':1,6]pyrimido[4,5-d]pyridazin-4(3H)-ones as selective human A(1) adenosine receptor ligands” (Bioorg Med Chem, 2010).
